Measured values from ChEMBL document CHEMBL1132273, “Subtype-selective N-methyl-D-aspartate receptor antagonists: synthesis and biological evaluation of 1-(arylalkynyl)-4-benzylpiperidines” (J Med Chem, 1999).

Columns and labels:
[1] = target: T1, Glutamate NMDA receptor; Grin1/Grin2b (Rattus norvegicus, UniProt P35439+Q00960); experiment: Antagonistic activity against rat NR1A/2B receptor expressed in Xenopus oocytes; assay type: functional, cell-based, Oocyte
Summary of the method: (§1)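 Cloned NR1A/2B receptors in oocytes, recorded by two-electrode voltage clamp at -70 mV in nominally Ca2+-free Ringer (pH 7.4). Drugs are bath perfused, with final DMSO 0.1–1%. IC50 for inhibition of NMDA responses is fitted from partial 3–5 point curves, with the residual fractional response ('min') fixed at 0.15. Mean ± SEM.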

[2] = target: T2, Glutamate NMDA receptor; Grin1/Grin2c (Rattus norvegicus, UniProt P35439+Q00961); experiment: The compound was tested for antagonistic activity against rat NR1A/2C receptor expressed in Xenopus oocytes; assay type: functional, cell-based, Oocyte
Summary of the method: (§2)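 Drugs are given by bath perfusion at 7–10 mL/min, with final DMSO 0.1–1%. Inhibition of NMDA responses is measured, and IC50 is fitted from partial 3–5 point concentration–inhibition curves with a free residual minimum. Mean ± SEM, n as reported.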

[3] = target: T3, Glutamate NMDA receptor; Grin1/Grin2a (Rattus norvegicus, UniProt P35439+Q00959); experiment: Antagonistic activity against rat NR1A/2A receptor, expressed in Xenopus oocytes; assay type: functional, cell-based, Oocyte
Summary of the method: as §2, with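 “Two-electrode voltage clamp at -70 mV in nominally Ca2+-free Ringer (NaCl 115, KCl 2, BaCl2 1.8, HEPES 5 mM, pH 7.4). Drugs” for “Drugs”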

[4] = target: T4, Adrenergic receptor alpha-1 (Rattus norvegicus, UniProt P15823+P23944+P43140); experiment: Binding affinity against alpha-1 adrenergic receptor from rat using [3H]-prazosin as radioligand; assay type: protein assay
T4 sequence (P15823 whole entry): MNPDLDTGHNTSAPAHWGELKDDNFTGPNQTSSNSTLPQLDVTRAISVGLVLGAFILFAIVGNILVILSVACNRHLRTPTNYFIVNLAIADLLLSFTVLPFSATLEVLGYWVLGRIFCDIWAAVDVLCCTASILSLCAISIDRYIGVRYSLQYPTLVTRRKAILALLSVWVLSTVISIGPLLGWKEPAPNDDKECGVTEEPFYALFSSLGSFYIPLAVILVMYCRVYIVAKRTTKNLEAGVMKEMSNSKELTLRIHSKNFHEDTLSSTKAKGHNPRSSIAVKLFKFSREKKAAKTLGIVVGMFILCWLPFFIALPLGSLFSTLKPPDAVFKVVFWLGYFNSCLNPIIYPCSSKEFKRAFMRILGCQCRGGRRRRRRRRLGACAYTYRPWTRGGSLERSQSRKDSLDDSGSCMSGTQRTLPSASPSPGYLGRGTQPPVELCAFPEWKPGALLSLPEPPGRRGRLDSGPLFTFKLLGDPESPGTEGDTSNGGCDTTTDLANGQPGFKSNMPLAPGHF
T4 sequence (P23944 whole entry): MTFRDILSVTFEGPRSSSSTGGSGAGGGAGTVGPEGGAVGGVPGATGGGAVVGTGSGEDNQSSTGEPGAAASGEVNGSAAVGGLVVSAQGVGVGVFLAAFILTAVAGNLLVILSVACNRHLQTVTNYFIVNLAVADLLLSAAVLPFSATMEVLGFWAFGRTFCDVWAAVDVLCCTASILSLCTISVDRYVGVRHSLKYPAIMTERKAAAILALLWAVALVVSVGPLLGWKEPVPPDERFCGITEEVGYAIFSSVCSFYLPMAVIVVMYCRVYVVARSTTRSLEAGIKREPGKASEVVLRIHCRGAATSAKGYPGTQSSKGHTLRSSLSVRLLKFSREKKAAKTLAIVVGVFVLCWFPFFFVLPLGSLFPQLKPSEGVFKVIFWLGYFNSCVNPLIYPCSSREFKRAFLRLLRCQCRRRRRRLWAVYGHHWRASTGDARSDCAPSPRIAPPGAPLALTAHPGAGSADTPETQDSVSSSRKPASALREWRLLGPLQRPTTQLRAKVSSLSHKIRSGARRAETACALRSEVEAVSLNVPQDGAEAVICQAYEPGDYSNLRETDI
T4 sequence (P43140 whole entry): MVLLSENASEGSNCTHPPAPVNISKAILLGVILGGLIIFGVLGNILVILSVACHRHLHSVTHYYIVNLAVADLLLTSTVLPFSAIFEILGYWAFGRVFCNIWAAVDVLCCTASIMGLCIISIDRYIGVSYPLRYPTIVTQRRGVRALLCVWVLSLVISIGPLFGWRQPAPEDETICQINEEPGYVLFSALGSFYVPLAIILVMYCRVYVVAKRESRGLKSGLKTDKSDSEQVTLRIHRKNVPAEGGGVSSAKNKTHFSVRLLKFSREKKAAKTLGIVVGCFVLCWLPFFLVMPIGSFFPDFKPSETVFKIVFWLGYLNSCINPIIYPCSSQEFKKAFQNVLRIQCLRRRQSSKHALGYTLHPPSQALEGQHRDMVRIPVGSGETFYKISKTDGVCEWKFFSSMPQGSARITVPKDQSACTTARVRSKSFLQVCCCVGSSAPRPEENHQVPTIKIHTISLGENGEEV
Summary of the method: (§3)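 Rat cortical membranes (Sprague–Dawley, triple-washed; 200 μg protein) incubated with 0.8 nM [3H]prazosin in 140 mM NaCl/5 mM MgCl2/50 mM Tris-HCl pH 7.4, 60 min at room temperature. Nine concentrations in duplicate, 1% DMSO final. Nonspecific binding defined by 10 μM phentolamine.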

D(2) dopamine receptor = D(2) dopamine receptor (Rattus norvegicus, UniProt P61169); experiment: Binding affinity against Dopamine receptor D2 from rat using [3H]raclopride as radioligand
Summary of the method: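 Washed Sprague–Dawley rat striatal membranes (200 μg protein) incubated with 3 nM [3H]raclopride in 120 mM NaCl/5 mM KCl/50 mM Tris-HCl pH 7.4, 60 min at room temperature. Nine concentrations in duplicate, 1% DMSO final. Nonspecific binding with 300 μM sulpiride.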

[5] = target: T4, Adrenergic receptor alpha-1; experiment: The compound was tested for binding affinity against Alpha-1 adrenergic receptor from rat using [3H]prazosin as radioligand; assay type: protein assay; summary of the method: as §3
[6] = target: T3, Glutamate NMDA receptor; Grin1/Grin2a; experiment: Antagonistic activity against rat N-methyl-D-aspartate glutamate receptor 1/2A, expressed in Xenopus oocytes; assay type: functional, cell-based, Oocyte
Summary of the method: as §2, with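 “Two-electrode voltage clamp at -70 mV in nominally Ca2+-free Ringer (NaCl 115, KCl 2, BaCl2 1.8, HEPES 5 mM, pH 7.4). Drugs” for “Drugs”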

[7] = target: T1, Glutamate NMDA receptor; Grin1/Grin2b; experiment: Antagonistic activity against rat N-methyl-D-aspartate glutamate receptor 1/2B expressed in Xenopus oocytes; assay type: functional, cell-based, Oocyte; summary of the method: as §1
[8] = target: T2, Glutamate NMDA receptor; Grin1/Grin2c; experiment: Antagonistic activity against rat N-methyl-D-aspartate glutamate receptor 1/2C expressed in Xenopus oocytes; assay type: functional, cell-based, Oocyte
Summary of the method: as §2, with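 “Two-electrode voltage clamp at -70 mV in nominally Ca2+-free Ringer (NaCl 115, KCl 2, BaCl2 1.8, HEPES 5 mM, pH 7.4). Drugs” for “Drugs”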

[9] = Antagonistic activity against rat NR1A/2A receptor, expressed in Xenopus oocytes.; assay type: functional, cell-based; conditions: Oocyte
Summary of the method: as §2, with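 “Two-electrode voltage clamp at -70 mV in nominally Ca2+-free Ringer (NaCl 115, KCl 2, BaCl2 1.8, HEPES 5 mM, pH 7.4). Drugs” for “Drugs”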

T1 sequence (Q00960 whole entry, other chains not shown, the tested form may be a part): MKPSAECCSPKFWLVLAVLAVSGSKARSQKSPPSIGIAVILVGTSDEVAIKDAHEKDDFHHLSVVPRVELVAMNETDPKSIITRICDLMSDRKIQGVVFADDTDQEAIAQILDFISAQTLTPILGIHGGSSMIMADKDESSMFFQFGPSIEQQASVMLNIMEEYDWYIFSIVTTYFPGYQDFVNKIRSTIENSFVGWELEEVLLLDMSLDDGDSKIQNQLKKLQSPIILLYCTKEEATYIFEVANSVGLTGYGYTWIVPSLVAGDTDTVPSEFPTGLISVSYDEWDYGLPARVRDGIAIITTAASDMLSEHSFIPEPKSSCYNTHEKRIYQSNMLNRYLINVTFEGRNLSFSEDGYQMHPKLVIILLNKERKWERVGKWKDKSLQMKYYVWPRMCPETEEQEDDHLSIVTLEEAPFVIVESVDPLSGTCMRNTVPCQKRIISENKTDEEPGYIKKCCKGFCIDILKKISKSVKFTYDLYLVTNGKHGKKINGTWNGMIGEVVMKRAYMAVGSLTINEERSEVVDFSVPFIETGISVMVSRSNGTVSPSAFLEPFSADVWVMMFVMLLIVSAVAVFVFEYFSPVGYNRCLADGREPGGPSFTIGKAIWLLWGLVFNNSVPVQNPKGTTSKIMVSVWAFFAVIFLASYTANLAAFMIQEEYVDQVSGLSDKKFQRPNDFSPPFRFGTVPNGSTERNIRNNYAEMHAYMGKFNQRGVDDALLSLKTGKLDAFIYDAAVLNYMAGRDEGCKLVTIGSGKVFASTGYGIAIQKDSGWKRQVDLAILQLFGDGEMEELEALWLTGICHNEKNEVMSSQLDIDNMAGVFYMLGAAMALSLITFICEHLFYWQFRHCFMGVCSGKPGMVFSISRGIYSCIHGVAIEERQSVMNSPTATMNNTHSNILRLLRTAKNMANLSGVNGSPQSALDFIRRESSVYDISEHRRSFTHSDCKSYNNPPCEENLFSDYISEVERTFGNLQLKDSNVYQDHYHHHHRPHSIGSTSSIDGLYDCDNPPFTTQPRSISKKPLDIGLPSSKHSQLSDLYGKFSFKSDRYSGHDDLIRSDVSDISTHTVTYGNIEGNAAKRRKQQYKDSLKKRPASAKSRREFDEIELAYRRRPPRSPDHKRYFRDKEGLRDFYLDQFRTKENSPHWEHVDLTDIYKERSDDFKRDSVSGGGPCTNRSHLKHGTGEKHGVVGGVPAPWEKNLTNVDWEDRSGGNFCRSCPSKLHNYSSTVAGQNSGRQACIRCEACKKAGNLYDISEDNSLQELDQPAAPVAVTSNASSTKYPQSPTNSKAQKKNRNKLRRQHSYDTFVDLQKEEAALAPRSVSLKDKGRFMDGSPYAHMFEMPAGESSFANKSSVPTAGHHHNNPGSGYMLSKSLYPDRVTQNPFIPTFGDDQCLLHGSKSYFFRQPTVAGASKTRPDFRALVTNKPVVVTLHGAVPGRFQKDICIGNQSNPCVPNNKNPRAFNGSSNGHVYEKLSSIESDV
T3 sequence (Q00959 whole entry, other chains not shown): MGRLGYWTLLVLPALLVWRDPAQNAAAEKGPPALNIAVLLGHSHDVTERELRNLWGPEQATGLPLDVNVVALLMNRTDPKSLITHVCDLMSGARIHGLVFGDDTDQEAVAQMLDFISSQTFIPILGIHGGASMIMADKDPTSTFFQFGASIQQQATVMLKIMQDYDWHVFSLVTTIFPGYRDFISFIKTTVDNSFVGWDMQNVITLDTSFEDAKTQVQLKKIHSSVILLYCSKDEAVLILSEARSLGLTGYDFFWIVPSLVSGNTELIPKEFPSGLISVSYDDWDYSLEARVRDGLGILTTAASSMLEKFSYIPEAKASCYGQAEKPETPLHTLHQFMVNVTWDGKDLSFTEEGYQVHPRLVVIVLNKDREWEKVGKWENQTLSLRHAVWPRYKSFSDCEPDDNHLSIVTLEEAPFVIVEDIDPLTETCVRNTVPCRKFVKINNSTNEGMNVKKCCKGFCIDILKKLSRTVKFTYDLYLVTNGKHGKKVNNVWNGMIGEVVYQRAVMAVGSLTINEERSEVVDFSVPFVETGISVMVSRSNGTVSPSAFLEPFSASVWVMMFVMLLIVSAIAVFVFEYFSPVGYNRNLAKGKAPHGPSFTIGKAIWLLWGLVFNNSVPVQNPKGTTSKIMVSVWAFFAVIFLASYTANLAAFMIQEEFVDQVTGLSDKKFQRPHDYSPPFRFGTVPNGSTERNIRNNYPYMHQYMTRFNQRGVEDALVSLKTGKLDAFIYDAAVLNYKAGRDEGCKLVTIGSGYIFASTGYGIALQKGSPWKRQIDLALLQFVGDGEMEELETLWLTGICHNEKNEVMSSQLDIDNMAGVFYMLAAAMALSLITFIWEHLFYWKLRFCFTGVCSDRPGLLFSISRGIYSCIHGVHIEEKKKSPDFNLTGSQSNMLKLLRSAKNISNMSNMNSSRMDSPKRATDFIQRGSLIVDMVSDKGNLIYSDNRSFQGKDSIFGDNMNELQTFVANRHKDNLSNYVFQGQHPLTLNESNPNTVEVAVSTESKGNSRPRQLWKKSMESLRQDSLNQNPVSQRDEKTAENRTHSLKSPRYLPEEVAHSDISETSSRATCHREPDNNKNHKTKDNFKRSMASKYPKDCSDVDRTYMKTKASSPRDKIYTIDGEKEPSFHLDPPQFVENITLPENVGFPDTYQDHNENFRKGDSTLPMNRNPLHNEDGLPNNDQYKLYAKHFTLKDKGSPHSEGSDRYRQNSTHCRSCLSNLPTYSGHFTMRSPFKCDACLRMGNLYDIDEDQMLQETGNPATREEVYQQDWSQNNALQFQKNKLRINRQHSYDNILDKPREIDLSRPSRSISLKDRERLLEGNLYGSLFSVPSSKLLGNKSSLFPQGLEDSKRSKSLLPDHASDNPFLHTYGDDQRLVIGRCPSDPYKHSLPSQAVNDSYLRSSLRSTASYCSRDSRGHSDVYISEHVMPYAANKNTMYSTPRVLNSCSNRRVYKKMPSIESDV
Chain of D(2) dopamine receptor (P61169 whole entry): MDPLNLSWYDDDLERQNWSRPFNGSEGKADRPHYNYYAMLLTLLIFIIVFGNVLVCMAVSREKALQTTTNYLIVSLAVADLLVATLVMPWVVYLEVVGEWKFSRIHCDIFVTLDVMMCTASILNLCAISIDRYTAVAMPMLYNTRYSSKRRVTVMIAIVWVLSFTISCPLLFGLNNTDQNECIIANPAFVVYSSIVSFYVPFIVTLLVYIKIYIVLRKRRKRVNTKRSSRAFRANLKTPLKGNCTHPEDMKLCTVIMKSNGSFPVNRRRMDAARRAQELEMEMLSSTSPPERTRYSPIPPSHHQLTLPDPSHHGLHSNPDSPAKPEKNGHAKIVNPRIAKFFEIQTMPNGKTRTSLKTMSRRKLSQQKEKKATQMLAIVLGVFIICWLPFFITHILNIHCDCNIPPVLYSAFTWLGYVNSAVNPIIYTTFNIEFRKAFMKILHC
T2 sequence (Q00961 whole entry, other chains not shown, the tested form may be a part): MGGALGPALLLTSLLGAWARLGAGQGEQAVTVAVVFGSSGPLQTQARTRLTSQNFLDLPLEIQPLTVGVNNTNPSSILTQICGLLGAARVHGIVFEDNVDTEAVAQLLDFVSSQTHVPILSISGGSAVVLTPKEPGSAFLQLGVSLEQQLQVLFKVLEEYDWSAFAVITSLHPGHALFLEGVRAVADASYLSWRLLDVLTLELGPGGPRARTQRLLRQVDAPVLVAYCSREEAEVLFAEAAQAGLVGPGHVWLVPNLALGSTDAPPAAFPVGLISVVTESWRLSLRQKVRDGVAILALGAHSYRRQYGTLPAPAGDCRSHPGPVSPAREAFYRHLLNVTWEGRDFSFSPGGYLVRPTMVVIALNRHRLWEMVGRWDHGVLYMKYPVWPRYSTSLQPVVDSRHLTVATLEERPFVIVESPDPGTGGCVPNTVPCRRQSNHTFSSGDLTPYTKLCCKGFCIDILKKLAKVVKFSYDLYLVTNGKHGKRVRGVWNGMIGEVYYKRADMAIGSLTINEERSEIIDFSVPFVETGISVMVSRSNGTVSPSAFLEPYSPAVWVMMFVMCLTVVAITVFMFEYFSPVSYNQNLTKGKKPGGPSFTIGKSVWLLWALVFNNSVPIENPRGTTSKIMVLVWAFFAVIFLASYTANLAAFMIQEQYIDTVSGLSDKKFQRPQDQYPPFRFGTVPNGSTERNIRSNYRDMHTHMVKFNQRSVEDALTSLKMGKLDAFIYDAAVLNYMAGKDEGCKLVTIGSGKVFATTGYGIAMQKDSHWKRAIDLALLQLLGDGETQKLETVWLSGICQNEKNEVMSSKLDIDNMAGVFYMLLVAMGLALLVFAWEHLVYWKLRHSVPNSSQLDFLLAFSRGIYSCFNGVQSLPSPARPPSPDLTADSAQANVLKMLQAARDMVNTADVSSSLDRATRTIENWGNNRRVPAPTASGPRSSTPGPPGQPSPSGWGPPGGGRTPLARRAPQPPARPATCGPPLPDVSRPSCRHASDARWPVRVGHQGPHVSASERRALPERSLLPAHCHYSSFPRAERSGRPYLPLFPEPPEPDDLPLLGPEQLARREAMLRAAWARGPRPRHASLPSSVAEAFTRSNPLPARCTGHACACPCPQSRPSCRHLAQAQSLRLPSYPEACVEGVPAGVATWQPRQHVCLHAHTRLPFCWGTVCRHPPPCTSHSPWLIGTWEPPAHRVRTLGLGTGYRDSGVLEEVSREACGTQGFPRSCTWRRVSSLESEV

| Structure (SMILES) | IC50 [1] | IC50 [2] | IC50 [3] | IC50 [4] | IC50 (D(2) dopamine receptor) | IC50 [5] | IC50 [6] | IC50 [7] | IC50 [8] | IC50 [9] |
| --- | --- | --- | --- | --- | --- | --- | --- | --- | --- | --- |
| Nc1ccc(C#CCCN2CCC(Cc3ccc(Cl)cc3)CC2)cc1 | 1.2 µM |  |  |  |  |  |  |  |  |  |
| Fc1ccc(C#CCCN2CCC(Cc3ccccc3)CC2)cc1 | 2.7 µM | > 100 µM | > 100 µM |  |  |  |  |  |  |  |
| CS(=O)(=O)Nc1ccc(C#CCCCN2CCC(Cc3ccccc3)CC2)cc1 |  |  |  |  | 2.3 µM | 1.1 µM | > 100 µM | 0.28 µM | > 100 µM |  |
| CC(=O)Nc1ccc(C#CCN2CCC(Cc3ccccc3)CC2)cc1 |  |  |  |  |  |  | 56 µM | 13 µM | > 100 µM |  |
| Nc1ccc(C#CCCN2CCC(Cc3ccccc3)CC2)cc1 | 0.43 µM |  |  | 1 µM | 0.8 µM |  |  |  |  |  |
| Cc1ccc(CC2CCN(CCC#Cc3ccc(N)cc3)CC2)cc1 | 0.31 µM | 27 µM | 75 µM | 1.2 µM | 0.8 µM |  |  |  |  |  |
| CC(=O)Nc1ccc(C#CCCN2CCC(Cc3ccccc3)CC2)cc1 |  |  |  |  | 0.1 µM | 1.1 µM | > 100 µM | 0.26 µM | > 100 µM |  |
| Nc1ccc(C#CCCN2CCC(Cc3ccccc3)CC2)cc1N | 0.19 µM | > 100 µM | > 100 µM | 1 µM | 1.1 µM |  |  |  |  |  |
| Oc1ccc(C#CCN2CCC(Cc3ccccc3)CC2)cc1 | 0.1 µM | > 100 µM | > 100 µM | 1.5 µM | 1.7 µM |  |  |  |  |  |
| NS(=O)(=O)c1ccc(C#CCCN2CCC(Cc3ccccc3)CC2)cc1 |  |  |  |  | 0.1 µM | 1.4 µM | 22 µM | 0.31 µM | > 100 µM |  |
| Nc1ccc(C#CCCN2CCC(O)(Cc3ccccc3)CC2)cc1 | 0.83 µM |  | > 100 µM | 63 µM | 15 µM |  |  |  |  |  |
| Oc1ccc(C#CCCN2CCC(Cc3ccccc3)CC2)cc1 | 0.17 µM |  | > 100 µM | 0.58 µM | 0.29 µM |  |  |  |  |  |
| NC(=O)c1ccc(C#CCCN2CCC(Cc3ccccc3)CC2)cc1 |  |  |  |  |  |  | > 100 µM | 2 µM | > 100 µM |  |
| Cc1ccc(C#CCCN2CCC(Cc3ccccc3)CC2)cc1 | 4.2 µM | > 100 µM | 42 µM |  |  |  |  |  |  |  |
| C(#Cc1ccccc1)CCN1CCC(Cc2ccccc2)CC1 | 4.7 µM |  |  |  |  |  |  |  |  | > 100 µM |
| CNc1ccc(C#CCCN2CCC(Cc3ccccc3)CC2)cc1 |  |  |  |  | 0.3 µM | 1 µM | 84 µM | 0.46 µM | > 100 µM |  |
| Nc1ccc(C#CCCCN2CCC(Cc3ccccc3)CC2)cc1 | 0.38 µM | > 100 µM | 12 µM |  |  |  |  |  |  |  |
| CS(=O)(=O)Nc1ccc(C#CCCN2CCC(Cc3ccccc3)CC2)cc1 |  |  |  |  | 0.2 µM | 1.2 µM | > 100 µM | 0.24 µM | > 100 µM |  |
| Nc1ccccc1C#CCCN1CCC(Cc2ccccc2)CC1 | 1.1 µM | > 100 µM | 70 µM |  |  |  |  |  |  |  |
| NCc1cccc(C#CCCN2CCC(Cc3ccccc3)CC2)c1 |  |  |  |  | 0.3 µM | 0.8 µM |  | 0.52 µM | > 100 µM |  |
| Clc1ccc(C#CCCN2CCC(Cc3ccccc3)CC2)cc1 | 4 µM | > 100 µM | 47 µM |  |  |  |  |  |  |  |
| Nc1ccc(C#CCCN2CCC(Cc3ccc(F)cc3)CC2)cc1 | 0.26 µM | > 100 µM | 70 µM | 0.7 µM | 0.4 µM |  |  |  |  |  |

Further lines, results first:

| IC50 [1] | IC50 [2] | IC50 [3] | IC50 [4] | IC50 (D(2) dopamine receptor) | IC50 [5] | IC50 [6] | IC50 [7] | IC50 [8] | IC50 [9] | Structure (SMILES) |
| --- | --- | --- | --- | --- | --- | --- | --- | --- | --- | --- |
|  | > 100 µM | > 100 µM |  |  |  |  |  |  |  | Nc1ccc(C#CCN2CCC(Cc3ccccc3)CC2)cc1 |
| 0.65 µM | > 100 µM | 29 µM | 31 µM | 7.9 µM |  |  |  |  |  | Nc1ccc(C#CCCN2CCC(O)(Cc3ccc(F)cc3)CC2)cc1 |
| 3.8 µM | > 100 µM | > 100 µM |  |  |  |  |  |  |  | Clc1cccc(C#CCCN2CCC(Cc3ccccc3)CC2)c1 |
|  |  |  |  | 12 µM | 2.2 µM | > 100 µM | 0.15 µM | > 100 µM |  | CS(=O)(=O)Nc1ccc(C#CCN2CCC(Cc3ccccc3)CC2)cc1 |
| 1.1 µM | > 100 µM | > 100 µM |  |  |  |  |  |  |  | Nc1cccc(C#CCCN2CCC(Cc3ccccc3)CC2)c1 |
| 2.6 µM | > 100 µM | > 100 µM |  |  |  |  |  |  |  | COc1ccc(C#CCCN2CCC(Cc3ccccc3)CC2)cc1 |
| 0.37 µM | > 100 µM | 68 µM | 85 µM | 10 µM |  |  |  |  |  | Cc1ccc(CC2(O)CCN(CCC#Cc3ccc(N)cc3)CC2)cc1 |
| 1.2 µM | > 100 µM | 85 µM |  |  |  |  |  |  |  | Clc1ccccc1C#CCCN1CCC(Cc2ccccc2)CC1 |
|  |  |  |  |  |  | > 100 µM | 1.4 µM | > 100 µM |  | CC(=O)Nc1ccc(C#CCCCN2CCC(Cc3ccccc3)CC2)cc1 |
|  |  |  |  |  |  | > 100 µM | 15 µM | > 100 µM |  | CN(C)c1ccc(C#CCCN2CCC(Cc3ccccc3)CC2)cc1 |
|  | > 100 µM | > 100 µM |  |  |  |  |  |  |  | O=[N+]([O-])c1ccc(C#CCCN2CCC(Cc3ccccc3)CC2)cc1 |
